We go through 3 molecules from ChEMBL document CHEMBL1156308 (J Med Chem, 2010).

Series [1] in a line: Biodistribution in iv dosed monkey brain after 6 hrs. The series is classed as ADME, organism-based, Macaca mulatta. To be noted: rhesus monkey, read-out: Drug uptake.
Series [2] can be described thus: Biodistribution in baboon whole brain at 85 mg, iv after 60 mins. The series is classed as ADME, organism-based. The settings on record: papio hamadryas, read-out: Drug uptake. Summed up:
(§1)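 Brain PET ran 90 min after i.v. [11C]-labelled drug in anaesthetised baboons. Whole-brain regions of interest gave time-activity curves in %ID/cc. µg/ml values were estimated from baboon weight (17 kg) and the recommended human daily dose per kg, assuming signal comes from intact drug.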

A short description of series [3]: Biodistribution in baboon heart at 85 mg, iv after 15 mins. The settings on record: papio hamadryas, read-out: Drug uptake. The series is classed as ADME, organism-based.
The nature of series [4]: Biodistribution in baboon kidney cortex at 85 mg, iv after 15 mins. The series is classed as ADME, organism-based. The settings on record: papio hamadryas, read-out: Drug uptake.
Series [5] in a line: Biodistribution in baboon heart at 85 mg, iv after 60 mins. The settings on record: papio hamadryas, read-out: Drug uptake. The series is classed as ADME, organism-based.
A short description of series [6]: Biodistribution in baboon heart at 85 mg, iv after 90 mins. The settings on record: papio hamadryas, read-out: Drug uptake. The class given is ADME, organism-based.
Series [7] is described as follows: Biodistribution in baboon kidney medulla at 85 mg, iv after 60 mins. The series is classed as ADME, organism-based. The settings on record: papio hamadryas, read-out: Drug uptake. Put shortly: (§2)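 The [11C]-labeled drug was given as an i.v. micro dose via a radial arm vein to anesthetized baboons (ketamine 10 mg/kg i.m.; O2/N2O/isoflurane 1–4%), then torso PET. Organ TACs came from manually drawn ROIs and are reported as %ID/cc. µg/ml was estimated assuming a 5 mg/kg dose, a 17 kg baboon, and that the positron signal is intact drug.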

Series [8] in a line: Biodistribution in baboon liver at 85 mg, iv after 60 mins. The class given is ADME, organism-based. To be noted: papio hamadryas, read-out: Drug uptake.
Series [9] can be described thus: Biodistribution in baboon lung at 85 mg, iv after 30 mins. To be noted: papio hamadryas, read-out: Drug uptake. The class given is ADME, organism-based.
A short description of series [10]: Biodistribution in baboon lung at 85 mg, iv after 60 mins. The class given is ADME, organism-based. To be noted: papio hamadryas, read-out: Drug uptake.
The nature of series [11]: Biodistribution in baboon plasma at 85 mg, iv after 90 mins. To be noted: papio hamadryas, read-out: Drug uptake. The class given is ADME, organism-based. Put shortly: (§3)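 Anaesthetised baboons received [11C]-labelled drug i.v. (radial arm vein) by PET protocol. Arterial blood was drawn from a popliteal catheter every 5 s for 2 min, then at 2–90 min. Plasma activity is given as %ID/cc. µg/ml values were estimated from the human daily dose per kg scaled to a 17 kg baboon, assuming signal comes from intact drug.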

Series [12] in a line: Biodistribution in baboon kidney medulla at 85 mg, iv after 30 mins. The class given is ADME, organism-based. To be noted: papio hamadryas, read-out: Drug uptake. Put shortly: as §2
Series [13] in a line: Biodistribution in baboon liver at 85 mg, iv after 90 mins. The class given is ADME, organism-based. The settings on record: papio hamadryas, read-out: Drug uptake.
A short description of series [14]: Biodistribution in baboon kidney cortex at 85 mg, iv after 90 mins. To be noted: papio hamadryas, read-out: Drug uptake. The series is classed as ADME, organism-based.
Series [15] can be described thus: Biodistribution in baboon heart at 85 mg, iv after 30 mins. The class given is ADME, organism-based. To be noted: papio hamadryas, read-out: Drug uptake.
The nature of series [16]: Biodistribution in baboon whole brain at 85 mg, iv after 90 mins. The series is classed as ADME, organism-based. The settings on record: papio hamadryas, read-out: Drug uptake. Put shortly:
as §1

Series [17] is described as follows: Biodistribution in baboon plasma at 85 mg, iv after 15 mins. The series is classed as ADME, organism-based. To be noted: papio hamadryas, read-out: Drug uptake. Put shortly:
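Anesthetised baboons (ketamine 10 mg/kg i.m.; oxygen, nitrous oxide and isoflurane 1–4% during scanning) got a micro dose of [11C]-labelled drug i.v. via a radial arm vein; arterial blood was sampled serially over 90 min. Plasma %ID/cc was converted to µg/ml from the listed dose over a 17 kg baboon, assuming the signal is intact drug.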

A short description of series [18]: Biodistribution in baboon lung at 85 mg, iv after 90 mins. The series is classed as ADME, organism-based. To be noted: papio hamadryas, read-out: Drug uptake.
Series [19] can be described thus: Biodistribution in baboon kidney cortex at 85 mg, iv after 60 mins. The class given is ADME, organism-based. To be noted: papio hamadryas, read-out: Drug uptake.
A short description of series [20]: Biodistribution in baboon liver at 85 mg, iv after 15 mins. The series is classed as ADME, organism-based. To be noted: papio hamadryas, read-out: Drug uptake.
Series [21] can be described thus: Biodistribution in baboon kidney medulla at 85 mg, iv after 90 mins. The class given is ADME, organism-based. The settings on record: papio hamadryas, read-out: Drug uptake. Summed up:
as §2

The nature of series [22]: Biodistribution in baboon kidney cortex at 85 mg, iv after 30 mins. The class given is ADME, organism-based. The settings on record: papio hamadryas, read-out: Drug uptake.
A short description of series [23]: Biodistribution in baboon kidney medulla at 85 mg, iv after 15 mins. The settings on record: papio hamadryas, read-out: Drug uptake. The series is classed as ADME, organism-based. Put shortly:
as §2

A short description of series [24]: Biodistribution in baboon whole brain at 85 mg, iv after 30 mins. The settings on record: papio hamadryas, read-out: Drug uptake. The series is classed as ADME, organism-based. Put shortly: as §1
Series [25] in a line: Biodistribution in baboon lung at 85 mg, iv after 15 mins. The settings on record: papio hamadryas, read-out: Drug uptake. The class given is ADME, organism-based.
Series [26] in a line: Biodistribution in baboon liver at 85 mg, iv after 30 mins. The series is classed as ADME, organism-based. To be noted: papio hamadryas, read-out: Drug uptake.
Series [27] is described as follows: Biodistribution in baboon plasma at 85 mg, iv after 60 mins. The class given is ADME, organism-based. To be noted: papio hamadryas, read-out: Drug uptake. Summed up: as §3
A short description of series [28]: Biodistribution in baboon plasma at 85 mg, iv after 30 mins. The class given is ADME, organism-based. The settings on record: papio hamadryas, read-out: Drug uptake. Summed up: as §3
A short description of series [29]: Biodistribution in mouse whole brain at 10 mg/kg, sc after 60 mins. The class given is ADME, organism-based. Further details: dose 10 mg/kg, route subcutaneous. To be noted: read-out: Drug uptake.
Series [30] can be described thus: Biodistribution in mouse whole brain at 10 mg/kg, sc after 30 mins. The class given is ADME, organism-based. More on the design: dose 10 mg/kg, route subcutaneous. To be noted: read-out: Drug uptake.

As to `CO[C@H]1/C=C/O[C@@]2(C)Oc3c(C)c(O)c4cc(c(/C=N/N5CCN([14CH3])CC5)c(O)c4c3C2=O)NC(=O)/C(C)=C\C=C\C(C)[C@H](O)[C@@H](C)[C@@H](O)[C@@H](C)[C@H](OC(C)=O)[C@@H]1C` (stereo not given in full), the concentration at 6 h in series [1] amounted to 870 ng/g.
Turning to `NN[11C](=O)c1ccncc1`, the concentration at 1 h in [2] worked out at 2110 ng/mL; in series [5] it was 3740 ng/mL; in series [7] it was 16400 ng/mL; in series [8] it was 7640 ng/mL; in series [10], 4420 ng/mL; in [19], 7720 ng/mL. For the same molecule, the concentration at 1 h in series [27] stood at 2050 ng/mL. The concentration at 0.25 h amounted to 8720 ng/mL in [3]; 15100 ng/mL in [4]; 3760 ng/mL in [17]; 12500 ng/mL in series [20]; 18900 ng/mL in series [23]; 7720 ng/mL in series [25]. For the same molecule, the concentration at 1.5 h in series [6] is 4150 ng/mL; in [11] it was 1620 ng/mL; in [13], 6910 ng/mL; in series [14], 8540 ng/mL; in [16] it was 1750 ng/mL; in series [18], 4190 ng/mL. Besides, the concentration at 1.5 h in series [21] was 14700 ng/mL. The concentration at 0.5 h in series [9] is 6090 ng/mL; in series [12], 15400 ng/mL; in [15], 6130 ng/mL; in series [22] it was 9260 ng/mL; in series [24], 2540 ng/mL; in series [26], 9710 ng/mL. Moreover, in series [28], the concentration at 0.5 h came to 2960 ng/mL.
Turning to `NN[14C](=O)c1ccncc1`, the concentration at 1 h in [29] was determined as 3200 ng/g. Besides, in series [30], the concentration at 0.5 h came to 4400 ng/g.
